Experimental data as given in ChEMBL document CHEMBL1157514, “3-Alkenyl-2-azetidinones as fatty acid amide hydrolase inhibitors” (Bioorg Med Chem Lett, 2008).
Calls of active or inactive are those of the source. The calls are words filed in the database; no cut-off is given here.

Assays:
[1] = molecular target: T1, Fatty-acid amide hydrolase 1 (Homo sapiens, UniProt O00519); test: Inhibition of human FAAH expressed in Escherichia coli
T1 sequence (O00519 whole entry): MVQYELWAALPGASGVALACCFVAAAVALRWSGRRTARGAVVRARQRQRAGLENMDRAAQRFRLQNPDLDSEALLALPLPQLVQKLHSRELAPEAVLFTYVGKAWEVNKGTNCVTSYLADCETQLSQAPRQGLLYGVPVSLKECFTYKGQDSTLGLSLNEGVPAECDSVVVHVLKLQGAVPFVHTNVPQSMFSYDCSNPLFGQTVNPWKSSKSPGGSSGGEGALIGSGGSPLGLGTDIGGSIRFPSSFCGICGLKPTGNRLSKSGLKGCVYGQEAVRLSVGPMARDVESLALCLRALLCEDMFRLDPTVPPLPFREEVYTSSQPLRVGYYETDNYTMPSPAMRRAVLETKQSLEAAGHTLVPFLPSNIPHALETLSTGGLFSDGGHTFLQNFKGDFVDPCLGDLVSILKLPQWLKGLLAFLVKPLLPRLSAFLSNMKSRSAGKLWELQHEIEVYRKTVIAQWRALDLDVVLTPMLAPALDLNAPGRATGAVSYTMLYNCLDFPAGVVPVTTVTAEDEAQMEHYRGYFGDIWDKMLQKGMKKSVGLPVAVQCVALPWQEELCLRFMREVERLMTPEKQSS
In short: (§1)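 Human FAAH expressed in E. coli, in Tris-HCl pH 7.4, was added on ice to compound or DMSO. [3H]-AEA was added (50,000 dpm; 2 µM final) in Tris-HCl with 0.1% BSA, then incubated 10 min at 37 °C. The reaction was stopped on ice with cold MeOH–CHCl3 (1:1) and centrifuged. [3H]-ethanolamine in the aqueous phase was counted by liquid scintillation, with no-enzyme blanks subtracted.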

[2] = molecular target: T2, Fatty-acid amide hydrolase 1 (Homo sapiens) (UniProt O00519); test: Inhibition of human FAAH expressed in Escherichia coli at 1 mM; in short: as §1
T2 sequence (whole entry): T1 sequence (O00519 whole entry)

[3] = molecular target: T3, Monoglyceride lipase (Homo sapiens) (UniProt Q99685); test: Inhibition of human MGL expressed in Escherichia coli at 1 mM
T3 sequence (whole entry): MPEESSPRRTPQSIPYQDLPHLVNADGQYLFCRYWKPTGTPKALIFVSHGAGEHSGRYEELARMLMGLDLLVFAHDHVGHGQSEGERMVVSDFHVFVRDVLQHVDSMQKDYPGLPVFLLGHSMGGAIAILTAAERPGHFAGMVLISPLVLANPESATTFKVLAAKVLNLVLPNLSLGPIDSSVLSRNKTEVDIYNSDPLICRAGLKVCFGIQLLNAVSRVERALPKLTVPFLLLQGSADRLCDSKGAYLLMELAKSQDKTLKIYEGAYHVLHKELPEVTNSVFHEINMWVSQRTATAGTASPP
In short: (§2)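 Human MGL expressed in E. coli was run in Tris-HCl pH 8 with [3H]-oleoylglycerol (50,000 dpm; 10 µM final) as substrate. Otherwise the radiometric hydrolysis protocol was similar: compound or DMSO, chloroform–methanol quench, scintillation counting of the aqueous phase, and subtraction of buffer-only blanks.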

[4] = molecular target: T4, Pancreatic elastase (Sus scrofa) (UniProt P08419+P00772); test: Inhibition of pig pancreatic elastase at 0.1 mM; format: protein assay
Homo sapiens = species on record: Homo sapiens; test: Selectivity ratio of IC50 for human FAAH over IC50 for human MGL
[5] = molecular target: T4, Pancreatic elastase (Sus scrofa); test: Inhibition of pig pancreatic elastase at 5 mM; format: protein assay
[6] = molecular target: T4, Pancreatic elastase (Sus scrofa); test: Inhibition of pig pancreatic elastase at 10 mM; format: protein assay
[7] = molecular target: T4, Pancreatic elastase (Sus scrofa); test: Inhibition of pig pancreatic elastase at 2.5 mM; format: protein assay
Monoglyceride lipase = molecular target: T5, Monoglyceride lipase (Homo sapiens, UniProt Q99685); test: Inhibition of human MGL expressed in Escherichia coli; in short: as §2
T5 sequence (Q99685 whole entry): T3 sequence (whole entry)

[8] = molecular target: T4, Pancreatic elastase (Sus scrofa); test: Inhibition of pig pancreatic elastase at 100 uM; format: protein assay
[9] = Inhibition of penicillin-binding protein 2a assessed as residual activity at 100 uM after 16 hrs by SDS-PAGE
In short: (§3)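 Compound (100 µM) was incubated with PBP (0.8–2.5 µM) for 16 h at 30 °C in 50 mM sodium phosphate pH 7 with 5% DMF; PBP2a and PBP5 also had 0.5 M NaCl. Free PBP was then labelled with 25 µM fluorescein-ampicillin for 45 min and the reaction stopped with SDS-PAGE loading buffer. Gel fluorescence was quantified, background subtracted, and residual activity given as % of initial (triplicate).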

[10] = Inhibition of penicillin-binding protein R39 assessed as residual activity; in short: as §3
[11] = Inhibition of penicillin-binding protein 5 assessed as residual activity at 100 uM after 16 hrs by SDS-PAGE; in short: as §3
[12] = Inhibition of penicillin-binding protein 2x assessed as residual activity; in short: as §3

Row | Structure (SMILES) | IC50 [1] | inhibition [2] | inhibition [3] | further results
1 | C=CCCCC1(CCCC=C)CNC1=O | 259 µM | 80.5% | 36.3% | –
2 | C=CCCCC1(CCCC=C)CN([Si](C)(C)C(C)(C)C)C1=O | – | 25.2% | 10.3% | –
3 | C=CCCC(=O)N1CC(CCC=C)C1=O (racemic) | 21.9 µM | 103% | 58.1% | Activity [4]: inactive; Ratio IC50 (Homo sapiens): 37; Activity [5]: inactive; Activity [6]: inactive; Activity [7]: inactive; IC50 (Monoglyceride lipase): 817 µM
4 | C=CCCC(=O)N1CC(CC=C)C1=O (racemic) | 61.8 µM | 96.5% | 46.4% | Activity [8]: Active; Activity [9]: 87%; Activity [10]: 73%; Activity [11]: 104%; Activity [12]: 108%
5 | C=CCCCC1CN(C(=O)CCC=C)C1=O (racemic) | 4.5 µM | 101% | 62.1% | Activity [4]: inactive; Ratio IC50 (Homo sapiens): 146; Activity [5]: inactive; Activity [6]: inactive; Activity [7]: inactive; IC50 (Monoglyceride lipase): 657 µM
6 | C=CCCC1CNC1=O (racemic) | – | 48% | 8.1% | –
7 | C=CCCCC1CN([Si](C)(C)C(C)(C)C)C1=O (racemic) | – | 76.9% | 54.9% | –

More lines, main results first:

Row | IC50 [1] | inhibition [2] | inhibition [3] | Structure (SMILES) | further results
8 | – | 43.6% | 77.5% | C=CCC1CN([Si](C)(C)C(C)(C)C)C1=O (racemic) | –
9 | – | 56.6% | 15.6% | C=CCC1CNC1=O (racemic) | –
10 | – | 49.5% | 69.9% | C=CCCC1CN([Si](C)(C)C(C)(C)C)C1=O (racemic) | –
11 | – | 80.9% | 54.9% | C=CCCCC1CNC1=O (racemic) | –
